Laboratory results reported in ChEMBL document CHEMBL1123625, “Synthesis and antitumor activity of tropolone derivatives. 6. Structure-activity relationships of antitumor-active tropolone and 8-hydroxyquinoline derivatives” (J Med Chem, 1987).
≈ marks a conversion by molar mass, not a printed value. Calls of active or inactive are those of the source. The calls are words filed in the database; no cut-off is given here.

Experiments:
[1] = tested on: Mus musculus; assay: Antitumor activity against leukemia P388 cell line in mice was determined at 400 mg/kg intraperitoneal dose; IA means inactive; format: functional, organism-based; set-up: dose 400 mg/kg
Procedure, shortened: (§1)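 Mice bearing leukemia P388, dosed intraperitoneally; activity read out as % T/C.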

[2] = Antitumor activity was determined by the ability to inhibit KB cell growth; format: functional, cell-based; conditions: Homo sapiens
Procedure, shortened: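 KB cell growth inhibition, reported as IC50 in μg/mL.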

[3] = tested on: Mus musculus; assay: Antitumor activity against leukemia P388 cell line in mice was determined at 2.5 mg/kg intraperitoneal dose; format: functional; procedure, shortened: as §1
[4] = tested on: Mus musculus; assay: Antitumor activity against leukemia P388 cell line in mice was determined at 20 mg/kg intraperitoneal dose; format: functional; procedure, shortened: as §1
[5] = tested on: Mus musculus; assay: Antitumor activity against leukemia P388 cell line in mice was determined at 10 mg/kg intraperitoneal dose; format: functional; procedure, shortened: as §1
[6] = tested on: Mus musculus; assay: Antitumor activity against leukemia P388 cell line in mice was determined at 12.5 mg/kg intraperitoneal dose; format: functional; procedure, shortened: as §1
[7] = tested on: Mus musculus; assay: Antitumor activity against leukemia P388 cell line in mice was determined at 6.3 mg/kg intraperitoneal dose; format: functional; procedure, shortened: as §1
[8] = tested on: Mus musculus; assay: Antitumor activity against leukemia P388 cell line in mice was determined at 3.1 mg/kg intraperitoneal dose; format: functional; procedure, shortened: as §1
[9] = tested on: Mus musculus; assay: Antitumor activity against leukemia P388 cell line in mice was determined at 400 mg/kg intraperitoneal dose; format: functional; procedure, shortened: as §1
[10] = tested on: Mus musculus; assay: Antitumor activity against leukemia P388 cell line in mice was determined at 100 mg/kg intraperitoneal dose; format: functional; procedure, shortened: as §1
[11] = tested on: Mus musculus; assay: Antitumor activity against leukemia P388 cell line in mice was determined at 40 mg/kg intraperitoneal dose; format: functional; procedure, shortened: as §1
[12] = tested on: Mus musculus; assay: Antitumor activity against leukemia P388 cell line in mice was determined at 25 mg/kg intraperitoneal dose; format: functional; procedure, shortened: as §1
[13] = tested on: Mus musculus; assay: Antitumor activity against leukemia P388 cell line in mice was determined at 50 mg/kg intraperitoneal dose; format: functional; procedure, shortened: as §1

SMILES: CCOC(c1ccccc1)c1ccc(C(C)C)cc(=O)c1O (centres undefined)
- T/C [1]: inactive
- IC50 [2]: < 0.3 µg/mL

SMILES: Oc1c(C(c2cccs2)c2ccc3cccnc3c2O)ccc2cccnc12
- T/C [3]: 108%
- T/C [4]: 136%
- T/C [5]: 125%
- IC50 [2]: < 0.3 µg/mL

SMILES: COc1ccc(C(c2ccc3cccnc3c2O)c2ccc3cccnc3c2O)cc1
- T/C [6]: 164%
- IC50 [2]: < 0.3 µg/mL
- T/C [7]: 128%
- T/C [8]: 111%

SMILES: CCOC(c1ccc(OC)cc1)c1c(O)ccc2ncccc12 (centres undefined)
- T/C [1]: inactive
- IC50 [2]: 44 µg/mL (≈ 142 µM)

SMILES: CCOC(c1ccc(OC)cc1)c1ccc2cccnc2c1O (centres undefined)
- IC50 [2]: 0.8 µg/mL (≈ 2.59 µM)
- T/C [9]: 129%
- T/C [10]: 112%

SMILES: Oc1c(C2OCCc3ccccc32)ccc2cccnc12 (centres undefined)
- T/C [1]: inactive
- IC50 [2]: 1.3 µg/mL (≈ 4.69 µM)

SMILES: COc1ccc(C(c2ccc(C(C)C)cc(=O)c2O)c2ccc(C(C)C)cc(=O)c2O)cc1
- T/C [5]: 170%
- IC50 [2]: < 0.3 µg/mL

SMILES: COc1ccc(C(c2c(O)ccc3ncccc23)c2c(O)ccc3ncccc23)cc1
- T/C [1]: inactive
- IC50 [2]: 17 µg/mL (≈ 41.6 µM)

SMILES: Oc1c(C(c2ccco2)c2ccc3cccnc3c2O)ccc2cccnc12
- T/C [11]: 138%
- T/C [4]: 120%
- T/C [5]: 113%
- IC50 [2]: < 0.3 µg/mL

SMILES: COc1ccc(C(c2ccc(C(C)C)cc(=O)c2O)c2oc(CO)cc(=O)c2O)cc1 (centres undefined)
- T/C [6]: 128%
- IC50 [2]: 0.5 µg/mL (≈ 1.18 µM)
- T/C [12]: 146%
- T/C [13]: 152%

SMILES: CC(C)c1ccc(C2OCCc3ccccc32)c(O)c(=O)c1 (centres undefined)
- T/C [10]: 112%

SMILES: COc1ccc(C(c2ccc3cccnc3c2O)c2oc(CO)cc(=O)c2O)cc1 (centres undefined)
- T/C [6]: 120%
- IC50 [2]: < 0.3 µg/mL
- T/C [12]: 138%
- T/C [13]: 135%
